# APP 5'UTR act: activators of APP 5'UTR luciferase reporter, primary screen, SH-SY5Y cells; SH-SY5Y APP 5'UTR luciferase reporter, luminescence; zero percent = DMSO vehicle wells; AID 1276, 2008; activation, % at 2 µM; actives 1% (n = 190,000);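 active = activation above a set limit, based on mean plus 3 SD of controls, cut at about 140% in these data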
# STAT1 act: STAT1 signaling activators, primary screen, cell-based, HTS, luciferase reporter; activation (% of control), % at 5.5 µM; AID 932, 2007; actives 2.6% (n = 200,000); NIH 3T3 STAT1-luciferase reporter, IFN-gamma, luminescence; 100% = IFN-gamma alone, no compound;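 active = activation above the screen-wide mean activation plus 3 SD, cut at about 130% in these data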
# NF-kB expr up: activators of NF-kB expression in neurons, primary screen, cell-based, HTS; human neuronal cells, NF-kB reporter expression; active compounds read high; fold change at 12.5 µM; actives 1.6% (n = 190,000); AID 1239, 2008; in the data active = fold change above about 3.3
# FLuc stim CS: FLuc activators, initial screening, artefact control for FLuc-dependent activation tests, biochemical, ATPlite luminescence; AID 1027, 2008; 200,000 tested, under 10 active; ATPlite luciferase biochemical, 10 min; 0 = ATP-free wells, 1 = DMSO control; activation factor at 10 µM;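 active = luciferase activation factor, scaled between plate controls, of at least 2 with compound at 10 µM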
# Target sequence (P08659 whole entry, looked up): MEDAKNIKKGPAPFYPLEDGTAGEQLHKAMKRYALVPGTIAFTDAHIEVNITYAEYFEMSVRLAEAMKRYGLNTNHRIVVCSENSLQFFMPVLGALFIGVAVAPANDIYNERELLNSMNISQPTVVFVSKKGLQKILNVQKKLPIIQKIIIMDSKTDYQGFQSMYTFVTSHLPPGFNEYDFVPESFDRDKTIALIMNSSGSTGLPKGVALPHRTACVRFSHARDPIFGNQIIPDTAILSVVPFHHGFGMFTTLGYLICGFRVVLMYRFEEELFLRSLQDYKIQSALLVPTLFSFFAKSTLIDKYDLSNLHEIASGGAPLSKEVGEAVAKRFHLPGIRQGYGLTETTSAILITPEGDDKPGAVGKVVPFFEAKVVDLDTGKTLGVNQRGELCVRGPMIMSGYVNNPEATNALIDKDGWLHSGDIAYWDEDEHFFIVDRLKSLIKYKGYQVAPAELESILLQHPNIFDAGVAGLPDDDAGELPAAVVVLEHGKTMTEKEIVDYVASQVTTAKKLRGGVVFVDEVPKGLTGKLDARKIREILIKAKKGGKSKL
#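 Material: luciferase plus luciferin reagent, cell-free. Medium: PBS buffer for ATP. Also added: ATP substrate, dispensed from a 10.24 µM working solution in PBS. Doses: test compounds dosed from 2 mM stocks in 100% DMSO. Incubation: 10 min post-reagent at room temperature. Technique: light output (luminescence). Read-out basis: luminescence gain marking luciferase activators.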
# Rad51 HR inh: human RAD51 strand exchange inhibitors, primary screen, biochemical, fluorescence. hRad51 DNA strand exchange, fluorescence dequenching. inhibition, % at 10 µM. actives 0.085% (n = 200,000). AID 1385, 2008;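 active = inhibition above 40% at the single screening dose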
#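 Material: Human Rad51 nucleoprotein filaments preassembled on unlabelled ssDNA | Also added: Labelled 47-mer dsDNA for strand exchange | Dosing: Single dose, 10 µM final compound | Schedule: 30-min compound preincubation and 15-min exchange, both room temperature | Technique: Fluorescence dequenching at 485/520 nm | Measure: Percent inhibition relative to plate controls and blanks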
# FLuc inh counter: firefly luciferase enzyme inhibitors, primary screen, artefact control for luciferase-based inhibitor screens, biochemical, luminescence, ATPLite. Luciferin 4-monooxygenase (Photinus pyralis), P08659. 10 min. inhibition, % at 10 µM. actives 1.5% (n = 200,000);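 active = inhibition above about 50% when tested at 10 µM, limit read from the data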
# STAT1 activ conf: STAT1 signaling activators, confirmation, cell-based, HTS, luciferase reporter. shares compounds with STAT1 act. NIH 3T3 STAT1-luciferase reporter, IFN-gamma potentiation, luminescence; 100% = IFN-gamma EC80 alone, no compound. activation (% of control), % at 5.7 µM. actives 97% (n = 1,200);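 active = activation above a set limit carried over from the earlier primary STAT1 screen, cut at about 140% in these data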
# NFkB act STAT1ct: NF-kB reporter activators, TNF-alpha stimulated, counter-screen for STAT1 activator project, cell-based, HEK293T, luciferase luminescence. shares compounds with STAT1 act. 100% = TNF-alpha with vehicle only. activation (% of control), % at 5.7 µM. actives 43% (n = 1,200);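 active = activation above the mean of solvent-only control wells plus 3 SD, set per campaign, cut at about 130% in these data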;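 also: TNF-alpha given at a submaximal dose yielding about 80% of full reporter signal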
# STAT3 act STAT1c: STAT3 reporter activation by STAT1 hits, confirmation, counter-screen for STAT1 activator project, U3A cells, luciferase, luminescence. shares compounds with STAT1 act. IL-6; cells lack STAT1; 100 = IL-6 alone, no compound effect. activation (% of control), % at 5.7 µM. actives 46% (n = 1,200);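 active = activation above the solvent-only control well mean plus 3 SD, set per plate batch, cut at about 110% in these data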;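 also: higher means more STAT3 reporter activation so hits are non-selective activators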
# Numbers stand for hits; . = inactive; / = no result shown. Most compounds without a hit are left out; they make up all but 3.9% or so of the library.
SMILES,APP 5'UTR act,STAT1 act,NF-kB expr up,FLuc stim CS,Rad51 HR inh,FLuc inh counter,STAT1 activ conf,NFkB act STAT1ct,STAT3 act STAT1c
c1ccc(CSc2ccc(-c3cccs3)nn2)cc1,.,165,4.8,.,.,66,184,134,.
CC(C)=CCc1c(O)cc(O)c2c(=O)c3c(CC=C(C)C)c(O)ccc3oc12,/,/,/,/,.,/,/,/,/
COc1ccc(/C=N/Nc2ncc(Br)cn2)c(OC)c1,.,165,3.7,.,.,.,204,134,114
CC(C)=CC(=O)Nc1ccc(Br)cc1,.,154,5.6,.,.,.,172,141,.
O=c1cc(/C=C/c2ccccc2)oc2ccccc12,.,156.1,4.59,.,.,.,191.7,135.7,123.9
Cc1cs/c(=N/C(=S)Nc2ccccc2)n1C,.,178.2,4.01,.,/,.,204.2,.,.
Cc1ccc(/C=N/Nc2nc3ccccc3[nH]2)s1,135.3,157.2,3.78,.,.,71.7,189.8,148.9,121.4
c1ccc2cc(OCc3nc4ccccc4[nH]3)ccc2c1,184,163,5.1,.,.,73,200,.,.
CCCN1C=CC(=C/C=C(\C#N)C(=O)OCC)C=C1,.,164,.,.,.,58,183,.,134
Cc1cc(C)n(-c2ccc(C(=O)Nc3sccc3C(N)=O)cc2)n1,171,163,.,.,.,.,211,.,.
C=CCNc1ncnc2c1cnn2-c1ccc(OC)cc1,148.5,177.7,4.54,.,.,59.0,233.9,.,.
Cc1nn(CC2CC2)c(=O)n1-c1ccccc1F,.,.,.,.,.,.,/,/,/
COC(=O)c1c(-c2c(Cl)cccc2Cl)noc1C(=O)NN,/,/,/,/,.,/,/,/,/
CCOC(=O)CN1C(=O)N[C@@H](c2cccc(F)c2)C(C(=O)OC)=C1C,/,/,/,/,.,/,/,/,/
Cc1ccc2cc(CCNC(=O)c3cccs3)c(=O)[nH]c2c1C,.,165,4,.,/,.,187,135,.
COc1ccccc1NC(=S)N(CCN1CCCCCC1)Cc1cccs1,.,.,.,.,.,.,/,/,/
Nc1cccc(-c2nc3cc(S(=O)(=O)c4ccc5oc(-c6cccc(N)c6)nc5c4)ccc3o2)c1,.,.,.,.,.,.,/,/,/
COCCNc1nc(-c2cc(C)c(C)cc2C)cs1,.,.,/,.,/,.,/,/,/
COC(=O)c1c(C)[nH]c(C(=O)OCc2ccc(F)cc2)c1C,.,152.3,.,.,.,.,163.3,.,.
COc1cc(NC(=O)c2csc3c2CCCC3)ncn1,.,170.8,3.33,.,.,.,192.6,.,.
Cc1nc(N)sc1C(=O)N1N=N1,/,/,/,/,.,/,/,/,/
Cc1ccc(-n2c(SC3CCOC3=O)nc3ccccc3c2=O)cc1 (stereo not drawn),.,.,.,.,.,.,/,/,/
O=C(O)c1cc(N/N=C/c2ccc3c(c2)OCO3)ccc1Cl,.,.,.,.,.,.,/,/,/
CNC(=O)c1ccc(-c2nc(-c3ccccc3)cs2)cc1,.,168.9,.,.,.,.,174.3,.,.
CCO[C@H]1OC(C(N)=O)=C[C@@H](C(C)(C)C)[C@@H]1CCCO,/,/,/,/,.,/,/,/,/
SMILES,APP 5'UTR act,STAT1 act,NF-kB expr up,FLuc stim CS,Rad51 HR inh,FLuc inh counter,STAT1 activ conf,NFkB act STAT1ct,STAT3 act STAT1c
Cc1ccc2nc(-c3ccc(N)cc3)sc2c1,/,/,/,/,.,/,/,/,/
O=C(NCc1ccc(Cl)cc1)C1CCN(S(=O)(=O)N2CCOCC2)CC1,.,.,.,.,.,.,/,/,/
CCc1nnc(NC(=O)c2ccc3ccccc3n2)s1,.,153.1,3.79,.,.,.,175.9,.,157.0
CNC(=O)c1c(Cl)cnn1-c1ccc(C)cc1,.,161,.,.,.,.,164,138,114
CCN1/C(=C\C=C(C(C)=O)C(C)=O)Sc2ccccc21,.,.,.,.,.,.,/,/,/
C=CCNc1nc(N)c(C(=C(C#N)C#N)c2ccc(Br)cc2)s1,/,.,.,.,.,.,/,/,/
COc1ccccc1NC(=S)N/N=C/c1ccc(O)cc1,.,159.2,4.01,.,/,.,209.4,.,.
COc1ccc(-c2cc(C)nc3c(-c4ccccc4)cnn23)cc1,168,167,/,.,/,51,266,.,.
CCC(C)[C@H]1CN=C(N)N1CCc1cccc(F)c1 (stereo partly drawn),/,/,/,/,.,/,/,/,/
CCc1c(C)[nH]c(C(=O)OCc2ccccc2)c1C,.,152.5,.,.,.,.,145.6,.,.
Cc1ccc(C=Nc2ccc(N(C)C)cc2)o1,153,164,.,.,.,76,149,.,113
Cc1nc(N)sc1C(=O)N/N=C/c1ccccc1[N+](=O)[O-],.,156,.,.,.,.,155,.,118
COC(=O)c1ccc(NC(=O)CN2CCN(c3ccccn3)CC2)cc1,.,.,.,.,.,.,/,/,/
COc1ccc(C(=O)Nc2ccccc2C(=O)O)cc1NC(=O)C(c1ccccc1)c1ccccc1,/,/,/,/,.,/,/,/,/
COc1ccccc1N(CC(=O)NC1CCCC1)C(=O)c1oc(C(C)(C)C)cc1C,.,.,.,.,.,.,/,/,/
C=CCNc1nc(-c2cc3ccccc3o2)cs1,210.1,185.3,7.54,.,.,76.1,225.5,.,.
O=C(COc1ccc2ccccc2c1Br)N1CCN(c2ccccn2)CC1,.,.,.,.,.,.,/,/,/
CCc1cc2c(=O)[nH]c(-c3ccccn3)nc2s1,.,152,.,.,/,.,189,137,.
CCN(CC)C(=O)c1cn(-c2ccccc2)nc1-c1ccc2c(c1)OCCO2,.,.,.,.,.,.,/,/,/

# Screening results (PubChem)
